Results: ChEMBL document CHEMBL2417446, “Atropisomeric 4-phenyl-4H-1,2,4-triazoles as selective glycine transporter 1 inhibitors” (J Med Chem, 2013)
Converted amounts (≈) assume the structure as drawn.

What was measured:
[1] = target: T1, Sodium- and chloride-dependent glycine transporter 1 (Rattus norvegicus, UniProt P28572); assay: Displacement of [3H]glycine from GlyT1 in rat C6 glioma cells incubated for 30 mins prior to substrate addition measured after 10 mins by scintillation counting analysis; type: cell-based
T1 sequence (P28572 whole entry): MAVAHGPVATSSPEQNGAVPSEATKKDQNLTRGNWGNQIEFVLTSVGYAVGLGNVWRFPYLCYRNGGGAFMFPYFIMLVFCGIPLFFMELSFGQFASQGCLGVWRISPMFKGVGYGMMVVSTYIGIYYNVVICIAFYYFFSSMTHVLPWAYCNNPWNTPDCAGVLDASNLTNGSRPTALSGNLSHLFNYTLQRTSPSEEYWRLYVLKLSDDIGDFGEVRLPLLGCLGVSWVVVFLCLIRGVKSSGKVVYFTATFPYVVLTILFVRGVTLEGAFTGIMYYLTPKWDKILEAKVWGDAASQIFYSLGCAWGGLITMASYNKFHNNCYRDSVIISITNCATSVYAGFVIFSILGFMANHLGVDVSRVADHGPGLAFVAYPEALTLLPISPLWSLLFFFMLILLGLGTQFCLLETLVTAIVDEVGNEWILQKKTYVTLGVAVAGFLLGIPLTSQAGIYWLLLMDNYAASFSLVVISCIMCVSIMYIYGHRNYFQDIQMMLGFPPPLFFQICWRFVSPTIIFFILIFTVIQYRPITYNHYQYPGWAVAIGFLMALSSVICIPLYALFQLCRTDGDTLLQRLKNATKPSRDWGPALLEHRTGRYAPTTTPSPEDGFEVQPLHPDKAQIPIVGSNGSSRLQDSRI

[2] = Aqueous solubility of the compound at pH 6.8 after 20 hrs by HPLC analysis; type: physicochemical; conditions: buffer; for solubility at 20 h: pH 6.8; for solubility: pH 6.8, 20 h, 20 h
[3] = Intrinsic clearance in human liver microsomes after 30 mins by LC-MS/MS analysis; type: ADME, Microsome; conditions: read-out: CLH
How it was run: (§1)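 Liver microsome CLint was run in duplicate.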

[4] = Intrinsic clearance in ddY mouse liver microsomes by LC-MS/MS analysis; type: ADME, Microsome; conditions: read-out: CLH; how it was run: as §1
MDR1 = assay: (§2) Apparent permeability from apical to basolateral side in pig LLC-PK1 cells expressing MDR1 after 2 hrs by LC-MS/MS analysis; type: ADME, cell-based, Sus scrofa; conditions: LLC-PK1
How it was run: (§3)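 Transport in LLC-PK1 cells and in LLC-GA5-COL150 cells (LLC-PK1 transfected with human MDR1). Papp = amount transported divided by initial donor concentration. Efflux ratio compares the Papp of the two directions (BA/AB).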

[5] = Lipophilicity, log D of the compound at pH 7.4; type: physicochemical; conditions: buffer
[6] = Ratio of brain to plasma in ddY mouse at 1 mg/kg, iv by LC-MS analysis; type: ADME, organism-based; parameters: dose 1 mg/kg, route intravenous; conditions: read-out: BPR
[7] = target: T2, Sodium- and chloride-dependent glycine transporter 1 (Rattus norvegicus) (UniProt P28572); conditions: C6 glioma, 10 uM
T2 sequence (whole entry): T1 sequence (P28572 whole entry)

[8] = target: T3, Sodium- and chloride-dependent glycine transporter 2 (Rattus norvegicus, UniProt P58295); assay: Displacement of [3H]glycine from GlyT2 in Wistar rat brainstem cells after 10 mins by scintillation counting analysis; type: cell-based
T3 sequence (P58295 whole entry): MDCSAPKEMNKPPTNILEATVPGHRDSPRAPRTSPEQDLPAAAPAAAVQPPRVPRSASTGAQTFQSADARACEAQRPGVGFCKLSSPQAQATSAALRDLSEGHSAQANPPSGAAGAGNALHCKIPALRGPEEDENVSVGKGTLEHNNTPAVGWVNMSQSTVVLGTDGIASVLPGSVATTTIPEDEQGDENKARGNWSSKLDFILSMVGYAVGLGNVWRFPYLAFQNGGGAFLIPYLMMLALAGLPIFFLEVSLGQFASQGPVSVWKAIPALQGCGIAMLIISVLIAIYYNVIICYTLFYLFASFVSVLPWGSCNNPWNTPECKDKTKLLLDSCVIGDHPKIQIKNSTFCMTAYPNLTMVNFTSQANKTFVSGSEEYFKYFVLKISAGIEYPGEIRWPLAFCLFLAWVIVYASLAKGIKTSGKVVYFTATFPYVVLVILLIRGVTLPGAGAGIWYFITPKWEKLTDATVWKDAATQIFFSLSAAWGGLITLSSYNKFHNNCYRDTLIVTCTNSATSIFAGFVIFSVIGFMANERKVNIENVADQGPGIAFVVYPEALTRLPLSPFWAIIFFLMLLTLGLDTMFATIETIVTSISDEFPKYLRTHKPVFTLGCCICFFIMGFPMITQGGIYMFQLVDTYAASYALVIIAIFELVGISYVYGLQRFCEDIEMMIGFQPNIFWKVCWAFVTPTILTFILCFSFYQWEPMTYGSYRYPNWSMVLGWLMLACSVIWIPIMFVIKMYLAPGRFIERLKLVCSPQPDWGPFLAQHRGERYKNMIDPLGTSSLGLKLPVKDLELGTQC

[9] = AUC in cynomolgus monkey at 1 mg/kg, iv by LC/MS analysis; type: ADME, organism-based, Macaca fascicularis; parameters: dose 1 mg/kg, route intravenous; conditions: plasma
How it was run: (§4)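 Single dose given iv at 1 mg/kg or po at 3 mg/kg; each value is the mean of n = 3 measurements.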

[10] = Plasma clearance in ddY mouse at 1 mg/kg, iv by LC/MS analysis; type: ADME, organism-based; parameters: dose 1 mg/kg, route intravenous; how it was run: as §4
[11] = Volume of distribution at steady state in cynomolgus monkey at 1 mg/kg, iv by LC/MS analysis; type: ADME, organism-based, Macaca fascicularis; parameters: dose 1 mg/kg, route intravenous; conditions: in vivo, read-out: Vdss
How it was run: (§5)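 Single intravenous dose as a pharmacokinetic study, with each parameter reported as the mean of n = 3 measurements.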

LLC-PK1 = assay: as §2; type: ADME, cell-based, Sus scrofa; conditions: llc-pk1, 2 h, 2 h; how it was run: as §3
[12] = Oral bioavailability in cynomolgus monkey at 3 mg/kg by LC/MS analysis; type: ADME, organism-based, Macaca fascicularis; conditions: in vivo; how it was run: as §4
[13] = Volume of distribution at steady state in ddY mouse at 1 mg/kg, iv by LC/MS analysis; type: ADME, organism-based; parameters: dose 1 mg/kg, route intravenous; conditions: in vivo, read-out: Vdss; how it was run: as §5
[14] = Plasma clearance in cynomolgus monkey at 1 mg/kg, iv by LC/MS analysis; type: ADME, organism-based, Macaca fascicularis; parameters: dose 1 mg/kg, route intravenous; how it was run: as §4
[15] = Oral bioavailability in ddY mouse at 3 mg/kg by LC/MS analysis; type: ADME, organism-based; conditions: in vivo; how it was run: as §4
[16] = Intrinsic clearance in cynomolgus monkey liver microsomes after 30 mins by LC-MS/MS analysis; type: ADME, Macaca fascicularis, Microsome; conditions: read-out: CLH; how it was run: as §1
[17] = AUC in ddY mouse at 1 mg/kg, iv by LC/MS analysis; type: ADME, organism-based; parameters: dose 1 mg/kg, route intravenous; conditions: plasma; how it was run: as §4
[18] = Cmax in ddY mouse at 3 mg/kg, po by LC/MS analysis; type: ADME, organism-based; parameters: dose 3 mg/kg, route oral; conditions: in vivo; how it was run: as §4
[19] = Half life in ddY mouse at 1 mg/kg, iv by LC/MS analysis; type: ADME, organism-based; parameters: dose 1 mg/kg, route intravenous; conditions: in vivo; how it was run: as §4
[20] = Cmax in cynomolgus monkey at 3 mg/kg, po by LC/MS analysis; type: ADME, organism-based, Macaca fascicularis; parameters: dose 3 mg/kg, route oral; conditions: in vivo; how it was run: as §4
[21] = AUC in cynomolgus monkey at 3 mg/kg, po by LC/MS analysis; type: ADME, organism-based, Macaca fascicularis; parameters: dose 3 mg/kg, route oral; conditions: plasma; how it was run: as §4
[22] = AUC in ddY mouse at 3 mg/kg, po by LC/MS analysis; type: ADME, organism-based; parameters: dose 3 mg/kg, route oral; conditions: plasma; how it was run: as §4
[23] = Half life in cynomolgus monkey at 1 mg/kg, iv by LC/MS analysis; type: ADME, organism-based, Macaca fascicularis; parameters: dose 1 mg/kg, route intravenous; conditions: in vivo; how it was run: as §4

For `CCc1nnc(-c2ccc(-c3ccccc3)cc2)n1-c1cccc(CN(C)C)c1C`, the IC50 [1] was 29 µM.
With `CCc1nnc(N2CCC(c3ccccc3)CC2)n1-c1ccccc1F` the IC50 [1] was 3.7 µM.
`CCc1nnc(-c2ccc(-c3ccccc3)cc2)n1-c1cccc(N(C)C)c1C` showed an IC50 [1] of 3.1 µM.
Work on `CCc1nnc(-c2ccc(-c3ccccc3)cc2)n1-c1cccc(C(N)=O)c1C` yielded an IC50 [1] of 3.9 µM.
Work on `CCc1nnc(N2CCN(c3ccccc3)CC2)n1-c1ccccc1F` yielded an IC50 [1] of 2.6 µM.
With `CCc1nnc(-c2ccc(-c3ccccc3)cc2)n1-c1cccc(C(=O)OC)c1C` the IC50 [1] was 5.1 µM.
In the case of `CCc1nnc(C2CCN(c3ccccc3)CC2)n1-c1ccccc1F`, the IC50 [1] is reported as 6.6 µM.
With `CCc1nnc(-c2ccc(-c3ccccc3)nc2)n1-c1cccc(C#N)c1C` (atropisomer S) the solubility at 20 h [2] was 94 µM (≈ 34.4 µg/mL).
`CCc1nnc(-c2ccc(-c3ccccc3)cc2)n1-c1cccc(C#N)c1C` showed a CLint scaled [3] of 126 mL/min/kg, a CLint scaled [4] greater than 1000 mL/min/kg and a Papp A→B at 2 h (MDR1) of 27.5 ×10⁻⁶ cm/s. The logD [5] was 4.1 and the solubility at 20 h [2] was less than 1 µM.
`CCc1nnc(-c2ccc(-c3ccccc3)cc2)n1-c1cccc(Br)c1C` showed an IC50 [1] of 2.2 µM.
`CCc1nnc(-c2ccc(-c3ccccc3)cc2)n1-c1cccc(CC#N)c1C` gave an IC50 [1] of 2.8 µM.
With `CCc1nnc(-c2ccc(-c3ccccc3)nc2)n1-c1cccc(C#N)c1C` the Papp A→B at 2 h (MDR1) was 29.6 ×10⁻⁶ cm/s, the solubility [2] was 98 µM (≈ 35.8 µg/mL) and the Kp [6] was 0.7.
`Cc1nnc(-c2ccc(-c3ccncc3)cc2)n1-c1ccccc1F` showed an IC50 [1] of 5.9 µM.
`CCc1nnc(-c2ccc(-c3ccccc3)cc2)n1-c1ccccc1F` showed a solubility at 20 h [2] of less than 1 µM.
With `CCc1nnc(-c2ccc(-c3ccccc3)cc2)n1-c1cccc2cnccc12` the CLint scaled [3] was 374 mL/min/kg, the CLint scaled [4] was greater than 1000 mL/min/kg and the Papp A→B at 2 h (MDR1) was 25.6 ×10⁻⁶ cm/s. For the same molecule, the logD [5] was 4.1 and the solubility at 20 h [2] was 5 µM (≈ 1.88 µg/mL).
`Cc1nnc(-c2ccc(-c3cccnc3)cc2)n1-c1ccccc1F` gave an IC50 [1] of 7 µM.
For `CCc1nnc(-c2ccc(-c3ccccc3)cc2)n1-c1cccc(Cl)c1C`, the IC50 [1] was 2.2 µM.
`CCc1nnc(-c2ccc(-c3ccccc3)cc2)n1-c1cccc(C(F)(F)F)c1C` showed an IC50 [1] greater than 10 µM and an inhibition [7] of 38%.
For `Cc1nnc(-c2ccc(-c3ccccn3)cc2)n1-c1ccccc1F`, the IC50 [1] was 0.86 µM and the IC50 [8] was 1.6 µM.
`CCc1nnc(-c2ccc(-c3ccccc3)nc2)n1-c1cccc(C#N)c1C` (atropisomer R) showed an AUC [9] of 875 ng·h/mL, a CLint scaled [3] of 55 mL/min/kg and a clearance [10] of 67 mL/min/kg. It also gave a CLint scaled [4] of 787 mL/min/kg, a Vd [11] of 3.4 L/kg and a Papp (LLC-PK1) of 35.4 ×10⁻⁶ cm/s. For the same molecule, the logD [5] was 3, the bioavailability [12] was 23% and the solubility [2] was 95 µM (≈ 34.7 µg/mL). For the same molecule, the Vd [13] was 1 L/kg, the clearance [14] was 21 mL/min/kg and the bioavailability [15] was 32%. The CLint scaled [16] was 162 mL/min/kg, the AUC [17] was 248 ng·h/mL and the Cmax [18] was 319 ng/mL. The half-life [19] was 0.22 h, the Cmax [20] was 141 ng/mL and the AUC [21] was 522 ng·h/mL. The AUC [22] was 235 ng·h/mL and the half-life [23] was 2.4 h.
Work on `CCc1nnc(-c2ccc(-c3ccccc3)nc2)n1-c1ccccc1F` yielded a solubility at 20 h [2] of 31 µM (≈ 10.7 µg/mL).
In the case of `CCc1nnc(-c2ccc(-c3ccccc3)cc2)n1-c1cccc(COC)c1C`, the IC50 [1] is reported as 2.4 µM.
